From ChEMBL document CHEMBL2203116, “Synthesis and evaluation of novel carbon-11 labeled oxopurine analogues for positron emission tomography imaging of translocator protein (18 kDa) in peripheral organs” (J Med Chem, 2011)

What was measured:
Translocator protein = Translocator protein (Rattus norvegicus, UniProt P16257); assay: Displacement of [11C]-PK-11195 from TPSO in Sprague-Dawley rat brain homogenate after 30 mins by gamma counting; type: tissue-based
[1] = Lipophilicity, log D of the compound in octanol-phosphate buffer at pH 7.4 by shake flask method; type: physicochemical
Summary of the method: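 Radioligand (~200000 cpm) shaken with n-octanol (3.0 g) and 0.1 M sodium phosphate buffer pH 7.4 (3.0 g). Vortexed 3 min at room temperature, centrifuged 3500 rpm for 5 min. Phases weighed and counted; organic layer repartitioned until consistent. LogD = log of the cpm/g octanol to cpm/g buffer ratio. Triplicate.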

Liver [2] = assay: Drug uptake in Sprague-Dawley rat liver at 0.18 nmol, iv pretreated with unlabeled (R)-PK11195 measured after 27.5 mins by PET scanning relative to control; type: ADME, organism-based; settings: in vivo
Summary of the method: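 Male Sprague-Dawley rats, 6-8 weeks old, under isoflurane, prone. An unlabeled TSPO blocking ligand (3.0 mg/kg) was injected 1 min before the iv radioligand (16-18 MBq/200 μL). A liver ROI was decay-corrected and expressed as SUV normalized to injected activity and body weight. The 27.5-min value was compared with unblocked controls; n = 4.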

Kidney [3] = assay: Drug uptake in Sprague-Dawley rat kidney at 0.18 nmol, iv after 2 mins by PET scanning; type: ADME, organism-based; settings: in vivo
Summary of the method: (§1)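 Male Sprague-Dawley rats (6–8 weeks old), isoflurane-anesthetized, prone. ROIs on lung, heart, kidney, liver, small intestine and cardiac blood pool. Uptake decay-corrected to injection time and expressed as SUV (body-weight normalized). n = 4, mean ± SD.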

Blood [4] = assay: Drug uptake in Sprague-Dawley rat cardiac blood pool at 0.18 nmol, iv up to 30 mins by PET scanning; type: ADME, organism-based; settings: in vivo, 0.5 h
Summary of the method: (§2)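 Isoflurane-anesthetized male Sprague-Dawley rats lay prone and received an iv bolus of [11C]radioligand in 200 μL. 3D list-mode emission scans ran 30 min from injection. Regions of interest were drawn on the organs and cardiac blood pool. Uptake was decay-corrected to injection time and expressed as SUV (normalized to injected radioactivity and body weight). Values are mean of n = 4.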

Lung [5] = assay: Drug uptake in Sprague-Dawley rat lung at 0.18 nmol, iv pretreated with unlabeled AC-5216 by PET scanning; type: ADME, organism-based; settings: in vivo; summary of the method: as §1
Blood [6] = assay: Drug uptake in Sprague-Dawley rat cardiac blood pool at 0.18 nmol, iv after 27.5 mins by PET scanning; type: ADME, organism-based; settings: in vivo; summary of the method: as §2
Lung [7] = assay: Drug uptake in Sprague-Dawley rat lung at 0.18 nmol, iv pretreated with unlabeled (R)-PK11195 by PET scanning; type: ADME, organism-based; settings: in vivo; summary of the method: as §1
Kidney [8] = assay: Drug uptake in Sprague-Dawley rat kidney at 0.18 nmol, iv pretreated with unlabeled (R)-PK11195 by PET scanning; type: ADME, organism-based; settings: in vivo; summary of the method: as §1
Liver [9] = assay: Drug uptake in Sprague-Dawley rat liver at 0.18 nmol, iv pretreated unlabeled AC-5216 measured after 27.5 mins by PET scanning relative to control; type: ADME, organism-based; settings: in vivo
Summary of the method: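 Male Sprague-Dawley rats, 6-8 weeks, isoflurane-anesthetized. A blocking TSPO ligand (1.0 mg/kg, in 300 μL saline with 10% ethanol and 5% polysorbate 80) was injected 1 min before iv radioligand (16-18 MBq/200 μL). Liver ROI as decay-corrected SUV (injected activity, body weight), 27.5-min value versus controls; n = 4.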

Lung [10] = assay: Drug uptake in Sprague-Dawley rat lung at 0.18 nmol, iv after 27.5 mins by PET scanning; type: ADME, organism-based; settings: in vivo; summary of the method: as §1
Heart [11] = assay: Drug uptake in Sprague-Dawley rat heart at 0.18 nmol, iv after 2 mins by PET scanning; type: ADME, organism-based; settings: in vivo; summary of the method: as §2
Kidney [12] = assay: Drug uptake in Sprague-Dawley rat kidney at 0.18 nmol, iv pretreated with unlabeled AC-5216 by PET scanning; type: ADME, organism-based; settings: in vivo; summary of the method: as §1
Heart [13] = assay: Drug uptake in Sprague-Dawley rat heart at 0.18 nmol, iv up to 30 mins by PET scanning; type: ADME, organism-based; settings: in vivo, 0.5 h; summary of the method: as §2
Liver [14] = assay: Drug uptake in Sprague-Dawley rat liver at 0.18 nmol, iv after 27.5 mins by PET scanning; type: ADME, organism-based; settings: in vivo; summary of the method: as §1
Heart [15] = assay: Drug uptake in Sprague-Dawley rat heart at 0.18 nmol, iv pretreated with unlabeled (R)-PK11195 by PET scanning; type: ADME, organism-based; settings: in vivo
Summary of the method: (§3)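 Isoflurane-anesthetized Sprague-Dawley rats underwent 30-min PET after iv [11C]radioligand, with unlabeled blocker given iv 1 min before tracer. Blockers were (R)-PK11195 at 3.0 mg/kg or AC-5216 at 1.0 mg/kg in 300 μL saline with 10% ethanol and 5% polysorbate 80. Regional uptake was decay-corrected SUV (n = 4).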

Intestine = assay: Drug uptake in Sprague-Dawley rat small intestine at 0.18 nmol, iv up to 30 mins by PET scanning; type: ADME, organism-based; settings: in vivo, 0.5 h; summary of the method: as §1
Heart [16] = assay: Drug uptake in Sprague-Dawley rat heart at 0.18 nmol, iv after 27.5 mins by PET scanning; type: ADME, organism-based; settings: in vivo; summary of the method: as §2
Kidney [17] = assay: Drug uptake in Sprague-Dawley rat kidney at 0.18 nmol, iv up to 30 mins by PET scanning; type: ADME, organism-based; settings: in vivo, 0.5 h; summary of the method: as §1
Liver [18] = assay: Drug uptake in Sprague-Dawley rat liver at 0.18 nmol, iv after 2 mins by PET scanning; type: ADME, organism-based; settings: in vivo; summary of the method: as §1
Blood [19] = assay: Drug uptake in Sprague-Dawley rat cardiac blood pool at 0.18 nmol, iv after 2 mins by PET scanning; type: ADME, organism-based; settings: in vivo; summary of the method: as §2
Heart [20] = assay: Drug uptake in Sprague-Dawley rat heart at 0.18 nmol, iv pretreated with unlabeled AC-5216 by PET scanning; type: ADME, organism-based; settings: in vivo; summary of the method: as §3
Kidney [21] = assay: Drug uptake in Sprague-Dawley rat kidney at 0.18 nmol, iv after 27.5 mins by PET scanning; type: ADME, organism-based; settings: in vivo; summary of the method: as §1
Lung [22] = assay: Drug uptake in Sprague-Dawley rat lung at 0.18 nmol, iv after 2 mins by PET scanning; type: ADME, organism-based; settings: in vivo; summary of the method: as §1
Lung [23] = assay: Drug uptake in Sprague-Dawley rat lung at 0.18 nmol, iv up to 30 mins by PET scanning; type: ADME, organism-based; settings: in vivo, 0.5 h; summary of the method: as §1
Liver [24] = assay: Drug uptake in Sprague-Dawley rat liver at 0.18 nmol, iv up to 30 mins by PET scanning; type: ADME, organism-based; settings: in vivo, 0.5 h; summary of the method: as §1

Translocator protein, sequence (P16257 whole entry, looked up): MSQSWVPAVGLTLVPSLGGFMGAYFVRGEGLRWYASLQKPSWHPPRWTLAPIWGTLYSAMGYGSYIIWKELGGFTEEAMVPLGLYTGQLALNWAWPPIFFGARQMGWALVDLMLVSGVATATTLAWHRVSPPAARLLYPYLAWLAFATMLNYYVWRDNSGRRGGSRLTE

Structure (SMILES): CN(Cc1cccnc1)C(=O)Cn1c(=O)n(C)c2cnc(-c3ccccc3)nc21
- Ki (Translocator protein): 40 nM
- logD [1]: 1.81

Structure (SMILES): CCN(Cc1cccnc1)C(=O)Cn1c(=O)n([11CH3])c2cnc(-c3ccccc3)nc21
- fold change (FC) (Liver [2]): 1.5
- SUV (Kidney [3]): 3.3
- Drug uptake (Blood [4]): Active
- Drug uptake (Lung [5]): Not Active
- SUV (Blood [6]): 0.4
- Drug uptake (Lung [7]): Not Active
- Drug uptake (Kidney [8]): Not Active
- fold change (FC) (Liver [9]): 1.5
- SUV (Lung [10]): 0.5
- SUV (Heart [11]): 4.6
- Drug uptake (Kidney [12]): Not Active
- Drug uptake (Heart [13]): Active
- SUV (Liver [14]): 0.5
- Drug uptake (Heart [15]): Not Active
- Drug uptake (Intestine): Active
- SUV (Heart [16]): 0.9
- Drug uptake (Kidney [17]): Active
- SUV (Liver [18]): 1.6
- SUV (Blood [19]): 3
- Drug uptake (Heart [20]): Not Active
- SUV (Kidney [21]): 1
- SUV (Lung [22]): 3.4
- Drug uptake (Lung [23]): Active
- Drug uptake (Liver [24]): Active
